Reference: PMC5623067 (Bioorganic & medicinal chemistry letters, 2017)
Values joined by “and” are separate entries in the source; they are usually repeats but may differ in a detail not shown here. Identical values can stand only once.

Experiments:
human topoisomerase IIα [1] = target: T1, human topoisomerase IIα (Homo sapiens, UniProt P11388); assay: Competition assay: block of etoposide-enhanced DNA cleavage; format: biochemical; details: 100 µM etoposide; 5-100 µM compound (compound 5 up to 10 µM)
human topoisomerase IIα [2] = target: T1, human topoisomerase IIα; assay: DNA relaxation catalyzed by 150 nM topoisomerase IIα; format: biochemical; details: 10 µM compound
Method in brief: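 Negatively supercoiled DNA relaxed by 150 nM human topoisomerase IIα with test compound present. Gels show supercoiled DNA without enzyme and enzyme-treated DNA without compound as controls. Each gel is representative of 2-4 independent experiments.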

human topoisomerase IIα [3] = target: T1, human topoisomerase IIα; assay: Inhibition of topoisomerase IIα-mediated DNA cleavage in the presence of Ca2+; format: biochemical; details: Ca2+ in place of Mg2+; 150 nM enzyme; xanthone up to 10 µM
Method in brief: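 Negatively supercoiled DNA incubated with 150 nM human topoisomerase IIα and test compound. CaCl2 was added to raise baseline enzyme-mediated DNA cleavage. Cleaved DNA was resolved on gels, with controls of DNA without enzyme and enzyme without compound. Cleavage without compound was set to 100%. Gels are representative of 3 experiments, and standard deviations come from 2-3 independent experiments.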

human topoisomerase IIα [4] = target: T1, human topoisomerase IIα; assay: DNA; format: biochemical; details: kDNA decatenation
human topoisomerase IIα [5] = target: T1, human topoisomerase IIα; assay: DNA relaxation assay; format: biochemical; details: 3 nM enzyme; for IC50: IC50 for inhibition of DNA relaxation, negatively supercoiled DNA
human topoisomerase IIα [6] = target: T1, human topoisomerase IIα; assay: ATP hydrolysis catalyzed by topoisomerase IIα; format: biochemical; details: up to 50 µM
[7] = Solubility limit noted in the assays; format: physicochemical; details: only used up to 10 µM

T1 sequence (P11388 whole entry): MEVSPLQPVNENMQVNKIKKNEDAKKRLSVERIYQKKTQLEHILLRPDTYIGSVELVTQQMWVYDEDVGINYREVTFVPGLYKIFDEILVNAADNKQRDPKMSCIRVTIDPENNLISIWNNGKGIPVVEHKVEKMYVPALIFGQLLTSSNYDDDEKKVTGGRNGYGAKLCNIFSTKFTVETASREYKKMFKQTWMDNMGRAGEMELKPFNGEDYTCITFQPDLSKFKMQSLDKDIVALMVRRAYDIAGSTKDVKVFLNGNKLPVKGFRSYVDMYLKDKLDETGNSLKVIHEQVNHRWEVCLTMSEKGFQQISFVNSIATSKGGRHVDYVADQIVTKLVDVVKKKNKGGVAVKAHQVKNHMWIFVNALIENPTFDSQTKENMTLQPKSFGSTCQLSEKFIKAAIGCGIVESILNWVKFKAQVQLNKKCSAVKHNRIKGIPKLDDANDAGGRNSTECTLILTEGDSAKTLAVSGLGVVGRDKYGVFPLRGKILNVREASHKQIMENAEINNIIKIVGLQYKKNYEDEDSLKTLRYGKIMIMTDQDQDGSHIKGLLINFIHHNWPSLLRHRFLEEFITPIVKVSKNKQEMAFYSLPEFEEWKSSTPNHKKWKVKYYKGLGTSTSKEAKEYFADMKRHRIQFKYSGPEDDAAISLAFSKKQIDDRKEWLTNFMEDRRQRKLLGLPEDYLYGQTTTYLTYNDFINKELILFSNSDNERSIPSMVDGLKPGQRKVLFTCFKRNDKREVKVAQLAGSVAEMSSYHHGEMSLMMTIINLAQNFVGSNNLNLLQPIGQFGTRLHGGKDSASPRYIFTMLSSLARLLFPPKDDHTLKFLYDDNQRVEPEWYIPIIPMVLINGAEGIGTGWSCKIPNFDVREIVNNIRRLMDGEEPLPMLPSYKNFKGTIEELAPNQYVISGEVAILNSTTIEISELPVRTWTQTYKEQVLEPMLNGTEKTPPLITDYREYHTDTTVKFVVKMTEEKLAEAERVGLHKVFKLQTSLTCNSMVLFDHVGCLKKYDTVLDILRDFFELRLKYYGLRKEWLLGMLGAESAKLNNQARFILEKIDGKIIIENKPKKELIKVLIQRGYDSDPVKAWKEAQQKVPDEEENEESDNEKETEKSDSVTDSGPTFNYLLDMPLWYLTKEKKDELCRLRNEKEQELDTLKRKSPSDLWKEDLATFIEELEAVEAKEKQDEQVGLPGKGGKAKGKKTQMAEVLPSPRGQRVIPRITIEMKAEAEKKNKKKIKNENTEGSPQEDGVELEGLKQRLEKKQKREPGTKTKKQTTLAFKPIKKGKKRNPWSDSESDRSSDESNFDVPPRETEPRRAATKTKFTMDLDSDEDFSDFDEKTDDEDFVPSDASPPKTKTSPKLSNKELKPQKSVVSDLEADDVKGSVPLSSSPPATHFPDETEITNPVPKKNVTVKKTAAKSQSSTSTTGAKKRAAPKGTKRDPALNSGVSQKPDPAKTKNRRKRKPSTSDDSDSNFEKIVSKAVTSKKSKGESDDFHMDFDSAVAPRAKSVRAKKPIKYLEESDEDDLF

| Structure (SMILES) | ability to block DNA cleavage enhancement by etoposide (human topoisomerase IIα [1]) | inhibition of DNA relaxation by 150 nM enzyme (human topoisomerase IIα [2]) | inhibition of enzyme-mediated DNA cleavage (human topoisomerase IIα [3]) | order of potency in decatenation assay (human topoisomerase IIα [4]) | IC50 (human topoisomerase IIα [5]) | inhibition of ATP hydrolysis in the absence of DNA (human topoisomerase IIα [6]) | solubility in assay [7] | ability to inhibit DNA relaxation at 10 µM (human topoisomerase IIα [5]; 10 µM) |
| --- | --- | --- | --- | --- | --- | --- | --- | --- |
| Cl.Cl.NCCCNCC(O)COc1cc(O)c2c(=O)c3ccccc3oc2c1 (stereo not drawn) [compound 2] | competed with etoposide | complete (or near complete) inhibition | do not inhibit the DNA cleavage step | much more potent than compound 6 |  |  |  |  |
| NCCCCNCCCNCC(O)COc1cc(O)c2c(=O)c3ccccc3oc2c1.O=C(O)C(F)(F)F.O=C(O)C(F)(F)F.O=C(O)C(F)(F)F (stereo not drawn) [compound 4] | competed with etoposide | complete (or near complete) inhibition | do not inhibit the DNA cleavage step | much more potent than compound 6 | 2.5 to 5 µM and < 5 µM | no inhibition was observed |  |  |
| Cl.Cl.Cl.Cl.NCCCNCCCCNCCCNCC(O)COc1cc(O)c2c(=O)c3ccccc3oc2c1 (stereo not drawn) [compound 5] | competed with etoposide | complete (or near complete) inhibition | do not inhibit the DNA cleavage step | much more potent than compound 6 | ~1 µM and < 5 µM |  | solubility issues |  |
| O=c1c2ccccc2oc2cc(O)cc(O)c12 [compound 6, 1,3-dyhydroxy-9h-xanthen-9-one] |  | no ability to inhibit DNA relaxation |  |  |  |  |  | no ability to inhibit DNA relaxation |
